We go through 76 sequences from the array DNA melting data of Ke et al. (doi:10.1101/2024.01.08.574731).

A short description of data set [1]: folding enthalpy; higher = less favourable; fluorescence melt of hairpins on a sequencing array, two-state fit. Conditions: sodium 0.088 M. In a few lines:
(§1)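 Folding enthalpy and melting temperature come from bootstrapped two-state fits to Cy3 fluorescence of library hairpins carrying annealed Cy3 and quencher oligos on a sequenced MiSeq flow cell. Imaging was done in 50 mM Na-HEPES pH 8.0, 25 mM NaCl, stepping by 2.5 °C up to 60 °C, and signals were normalised to pre-quench Cy3 and to control constructs. Results of four replicates were combined by inverse variance, and fitted temperatures were raised by 9.35 °C to match UV melts.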

Data set [2] can be described thus: melting temperature; fluorescence melt of hairpins on a sequencing array, two-state fit, raised by 9.35 °C to match UV melts. Conditions: sodium 0.088 M. In a few lines:
as §1

With GATCATTATAATGATC ((((((....)))))), the folding enthalpy in data set [1] was -33.1 kcal/mol. The Tm in data set [2] is 49.7 °C.
The matching figures for GATCATTCACATGATC ((((((....)))))): -39.8 kcal/mol and 46.6 °C.
In the same order, the values of GATCATTCCTATGATC ((((((....)))))) are -31.5 kcal/mol and 49.7 °C.
In the same order, the values of GATCATTCGATGATC ((((((...)))))) are -35.8 kcal/mol and 47.2 °C.
For GATCATTCGCATGATC ((((((....)))))), in data set [1], the folding enthalpy is -34 kcal/mol. Also, the Tm in data set [2] is 47.5 °C.
In the same order, the values of GATCATTCGGATGATC ((((((....)))))) are -35.5 kcal/mol and 48.1 °C.
In the same order, the values of GATCATTCTAATGATC ((((((....)))))) are -31.9 kcal/mol and 49.4 °C.
In the same order, the values of GATCATTCTGATGATC ((((((....)))))) are -39.7 kcal/mol and 49.5 °C.
With GATCATTGCCATGATC ((((((....)))))), the folding enthalpy in data set [1] was -39.3 kcal/mol. Moreover, in data set [2], the Tm was 46.4 °C.
In the same order, the values of GATCATTGGATGATC ((((((...)))))) are -31.7 kcal/mol and 44.8 °C.
The matching figures for GATCATTTGGATGATC ((((((....)))))): -36.9 kcal/mol and 48.5 °C.
Regarding GATCATTTTCATGATC ((((((....)))))), the folding enthalpy in data set [1] is -31.1 kcal/mol. In addition, the Tm in data set [2] amounted to 47.6 °C.
In the same order, the values of GATCCAAAATGGATC ((((((...)))))) are -31.5 kcal/mol and 48.9 °C.
GATCCAAAGCTGGATC ((((((....)))))): the folding enthalpy in data set [1] was -36.3 kcal/mol. Moreover, the Tm in data set [2] came to 47.2 °C.
In the same order, the values of GATCCAAAGGTGGATC ((((((....)))))) are -26.1 kcal/mol and 47 °C.
The matching figures for GATCCAAAGTGGATC ((((((...)))))): -30.9 kcal/mol and 48.8 °C.
The matching figures for GATCCAAATTTGGATC ((((((....)))))): -36.1 kcal/mol and 52.9 °C.
On to GATCCAACCCTGGATC ((((((....)))))), for which, in data set [1], the folding enthalpy is -29 kcal/mol. Moreover, in data set [2], the Tm came to 48.3 °C.
In the same order, the values of GATCCAACGGTGGATC ((((((....)))))) are -43.3 kcal/mol and 49 °C.
In the same order, the values of GATCCAACTTTGGATC ((((((....)))))) are -43.3 kcal/mol and 51 °C.
On to GATCCAAGAGTGGATC ((((((....)))))), for which the folding enthalpy in data set [1] was -28.6 kcal/mol. In data set [2], the Tm turned out to be 46 °C.
The matching figures for GATCCAATATGGATC ((((((...)))))): -38.7 kcal/mol and 51.3 °C.
The matching figures for GATCCAATCATGGATC ((((((....)))))): -37.5 kcal/mol and 50.8 °C.
The matching figures for GATCCACAATTGGATC ((((((....)))))): -32.4 kcal/mol and 47.5 °C.
Turning to GATCCACACATGGATC ((((((....)))))), the folding enthalpy in data set [1] is -40 kcal/mol. In addition, in data set [2], the Tm came out at 52.4 °C.
In the same order, the values of GATCCACACCTGGATC ((((((....)))))) are -44.8 kcal/mol and 51 °C.
The matching figures for GATCCACAGCTGGATC ((((((....)))))): -31.7 kcal/mol and 47.6 °C.
In the same order, the values of GATCCACATCTGGATC ((((((....)))))) are -29.1 kcal/mol and 49.2 °C.
As for GATCCACCCTTGGATC ((((((....)))))), the folding enthalpy in data set [1] is -34.8 kcal/mol. Moreover, the Tm in data set [2] came out at 50.4 °C.
The matching figures for GATCCACCGGTGGATC ((((((....)))))): -50 kcal/mol and 60.3 °C.
In the same order, the values of GATCCACCTTTGGATC ((((((....)))))) are -34.9 kcal/mol and 50.1 °C.
As for GATCCACGAAAGTGCATC (((.(((....))).))), the folding enthalpy in data set [1] is -16.1 kcal/mol. In addition, the Tm in data set [2] is 32.8 °C.
Take GATCCACGAATGGATC ((((((....)))))): in data set [1], the folding enthalpy is -34.4 kcal/mol. For the same sequence, the Tm in data set [2] was 48.1 °C.
On to GATCCACGCTGGATC ((((((...)))))), for which the folding enthalpy in data set [1] is -31.3 kcal/mol. In data set [2], the Tm was found to be 51.6 °C.
The matching figures for GATCCACGTGTGGATC ((((((....)))))): -44.5 kcal/mol and 65.9 °C.
In the same order, the values of GATCCACTCGTGGATC ((((((....)))))) are -45.8 kcal/mol and 63.2 °C.
In the case of GATCCACTCTGGATC ((((((...)))))), the folding enthalpy in data set [1] was -36.5 kcal/mol. Further, in data set [2], the Tm was 52.4 °C.
The matching figures for GATCCACTTGTGGATC ((((((....)))))): -37.5 kcal/mol and 66.5 °C.
In the same order, the values of GATCCAGAATGGATC ((((((...)))))) are -50.9 kcal/mol and 58.1 °C.
The matching figures for GATCCAGAGCTGGATC ((((((....)))))): -37.6 kcal/mol and 50.4 °C.
In the case of GATCCAGAGTGGATC ((((((...)))))), the folding enthalpy in data set [1] is -31.3 kcal/mol. Moreover, in data set [2], the Tm stood at 48.8 °C.
In the same order, the values of GATCCAGATATGGATC ((((((....)))))) are -41.7 kcal/mol and 57.1 °C.
In the same order, the values of GATCCAGATTGGATC ((((((...)))))) are -34.1 kcal/mol and 50.6 °C.
For the sequence GATCCAGCAGTGGATC ((((((....)))))), the folding enthalpy in data set [1] is -41.1 kcal/mol. Besides, the Tm in data set [2] worked out at 52.7 °C.
For the sequence GATCCAGCGATGGATC ((((((....)))))), the folding enthalpy in data set [1] was -42.4 kcal/mol. Besides, in data set [2], the Tm was 55.6 °C.
In the same order, the values of GATCCAGGAATGGATC ((((((....)))))) are -40.6 kcal/mol and 54 °C.
The matching figures for GATCCAGGCGTGGATC ((((((....)))))): -40.9 kcal/mol and 53.6 °C.
Consider GATCCAGGTTGGATC ((((((...)))))), for which, in data set [1], the folding enthalpy was -41.9 kcal/mol. Further, the Tm in data set [2] amounted to 50.7 °C.
In the same order, the values of GATCCAGGTTTGGATC ((((((....)))))) are -42.5 kcal/mol and 51.7 °C.
The matching figures for GATCCAGTCTGGATC ((((((...)))))): -38.1 kcal/mol and 55.1 °C.
In the same order, the values of GATCCAGTGCTGGATC ((((((....)))))) are -47.8 kcal/mol and 52.8 °C.
Turning to GATCCAGTGTTGGATC ((((((....)))))), the folding enthalpy in data set [1] was -36.9 kcal/mol. Further, the Tm in data set [2] is 50.8 °C.
The matching figures for GATCCAGTTTTGGATC ((((((....)))))): -41.6 kcal/mol and 52.4 °C.
As to GATCCATAATGGATC ((((((...)))))), the folding enthalpy in data set [1] was -34.8 kcal/mol. For the same sequence, in data set [2], the Tm stood at 49.6 °C.
The matching figures for GATCCATACATGGATC ((((((....)))))): -50.8 kcal/mol and 55.8 °C.
For GATCCATACTGGATC ((((((...)))))), the folding enthalpy in data set [1] is -37.6 kcal/mol. Further, the Tm in data set [2] worked out at 51.4 °C.
The matching figures for GATCCATAGTGGATC ((((((...)))))): -38.1 kcal/mol and 49.2 °C.
The matching figures for GATCCATATCTGGATC ((((((....)))))): -35.5 kcal/mol and 49.7 °C.
The matching figures for GATCCATATTGGATC ((((((...)))))): -37.3 kcal/mol and 51.7 °C.
For the sequence GATCCATCGCTGGATC ((((((....)))))), in data set [1], the folding enthalpy was -39.1 kcal/mol. Moreover, the Tm in data set [2] was 50.8 °C.
In the same order, the values of GATCCATCTTGGATC ((((((...)))))) are -35.2 kcal/mol and 51.6 °C.
The matching figures for GATCCATGACTGGATC ((((((....)))))): -35.5 kcal/mol and 48.6 °C.
In the same order, the values of GATCCATGAGTGGATC ((((((....)))))) are -35.3 kcal/mol and 55 °C.
Consider GATCCATGCTGGATC ((((((...)))))), for which, in data set [1], the folding enthalpy was -35.3 kcal/mol. Besides, the Tm in data set [2] was determined as 52 °C.
The matching figures for GATCCATGGGTGGATC ((((((....)))))): -41.4 kcal/mol and 54.4 °C.
In the same order, the values of GATCCATGGTTGGATC ((((((....)))))) are -42.8 kcal/mol and 51.3 °C.
In the same order, the values of GATCCATGTCTGGATC ((((((....)))))) are -40.9 kcal/mol and 50.5 °C.
Consider GATCCATTCGTGGATC ((((((....)))))), for which, in data set [1], the folding enthalpy is -41.1 kcal/mol. In data set [2], the Tm amounted to 55.3 °C.
In the same order, the values of GATCCCAACCGGGATC ((((((....)))))) are -35.1 kcal/mol and 63.4 °C.
As to GATCCCAAGGGGGATC ((((((....)))))), in data set [1], the folding enthalpy is -33 kcal/mol. The Tm in data set [2] was 58.1 °C.
The matching figures for GATCCCAAGTGGGATC ((((((....)))))): -37.4 kcal/mol and 60.5 °C.
The matching figures for GATCCCACACGGGATC ((((((....)))))): -43.7 kcal/mol and 63.1 °C.
The matching figures for GATCCCACTTGGGATC ((((((....)))))): -42.5 kcal/mol and 61.1 °C.
In the case of GATCCCAGCGGGGATC ((((((....)))))), in data set [1], the folding enthalpy is -34.9 kcal/mol. For the same sequence, in data set [2], the Tm is 60.6 °C.
In the same order, the values of GATCCCAGGGGGATC ((((((...)))))) are -34.7 kcal/mol and 67 °C.
The matching figures for GATCCCATAAGGGATC ((((((....)))))): -39.4 kcal/mol and 63.9 °C.
